Measurements published in ChEMBL document CHEMBL1143912, “Synthesis and anti-HIV evaluation of novel 1,3-disubstituted thieno[3,2-c][1,2,6]thiadiazin-4(3H)-one 2,2-dioxides(TTDDs)” (Bioorg Med Chem, 2008).
Active and inactive are the calls of the source. No cut-off for these calls is given here.

Key:
[1] = Selectivity index, Ratio of CC50 for human MT4 cells to EC50 for HIV1 3B; type: functional
In short: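 SI is CC50 in mock-infected MT-4 cells divided by EC50 against HIV-1 IIIB. Both come from the same 4-day MTT assay run in parallel in infected (MOI 0.02) and uninfected cells, each as the mean of at least two experiments.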

[2] = tested on: Human immunodeficiency virus 2; assay: Antiviral activity against HIV2 ROD assessed as inhibition of virus-induced cytopathogenicity in MT4 cells after 4 days by MTT assay; type: functional, organism-based
In short: (§1)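 MT-4 cells at 1 × 10⁵ cells/mL infected at MOI 0.02, then immediately plated into wells holding serial concentrations of compound (DMSO stocks, 10 mg/ml). Incubated 4 days at 37 °C, then viable cells read by MTT. EC50 is the concentration protecting 50% of infected cells from viral cytopathicity. Values are means of at least two separate experiments.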

[3] = Cytotoxicity against human MT4 cells after 4 days by MTT assay; type: cell-based
In short: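 Uninfected MT-4 cells were run in parallel with the antiviral assay, exposed to serial compound concentrations (DMSO stocks, 10 mg/ml) for 4 days at 37 °C, with viability read by MTT. CC50 is the concentration cutting mock-infected cell viability by 50%. ">" marks the highest concentration tested that was still non-cytotoxic. Values are means of at least two experiments.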

[4] = tested on: Human immunodeficiency virus 1; assay: Antiviral activity against HIV1 3B assessed as inhibition of virus-induced cytopathogenicity in MT4 cells after 4 days by MTT assay; type: functional, organism-based; conditions: Human immunodeficiency virus 1, 3B, MT4, 96 h; in short: as §1

| SMILES | Ratio CC50/EC50 [1] | Activity [2] | CC50 at 96 h [3] [µM] | EC50 [4] [µM] |
| --- | --- | --- | --- | --- |
| O=C1c2sccc2N(Cc2ccccc2)S(=O)(=O)N1Cc1ccccc1 | <1 | inactive | 37.5 | > 37.5 |
| CN1c2ccsc2C(=O)N(Cc2ccccc2)S1(=O)=O | 3 | inactive | 202 | 71 |
| Cc1cn([C@H]2C[C@H](N=[N+]=[N-])[C@@H](CO)O2)c(=O)[nH]c1=O [ZIDOVUDINE] | 50587 | – | 35.6 | 0.0007 |
| O=C1c2sccc2N(Cc2ccc(Br)cc2)S(=O)(=O)N1Cc1ccccc1 | <1 | inactive | 6.6 | > 6.6 |
| O=C1c2sccc2N(Cc2ccc([N+](=O)[O-])cc2)S(=O)(=O)N1Cc1ccccc1 | <1 | inactive | 268 | > 268 |
| O=C1c2sccc2N(Cc2ccc(Cl)cc2)S(=O)(=O)N1Cc1ccccc1 | <1 | inactive | 8.2 | > 8.2 |
| O=C1c2sccc2N(Cc2ccccc2Br)S(=O)(=O)N1Cc1ccccc1 | >37 | inactive | > 270 | 7.3 |
| O=C1c2sccc2N(Cc2cccc(Cl)c2)S(=O)(=O)N1Cc1ccccc1 | >51 | inactive | > 299 | 5.9 |
| N#CCN1c2ccsc2C(=O)N(Cc2ccccc2)S1(=O)=O | <1 | inactive | 5.7 | > 5.7 |
| O=C1c2sccc2N(Cc2ccccc2Cl)S(=O)(=O)N1Cc1ccccc1 | >62 | inactive | > 299 | 4.8 |
| N#CCN1C(=O)N(Cc2ccccc2)S(=O)(=O)c2cscc21 | 559 | – | 503 | 0.9 |
| N#Cc1cccc(CN2c3ccsc3C(=O)N(Cc3ccccc3)S2(=O)=O)c1 | >76 | inactive | > 306 | 4 |
| N#Cc1ccccc1CN1c2ccsc2C(=O)N(Cc2ccccc2)S1(=O)=O | >59 | inactive | > 306 | 5.1 |
| O=C1c2sccc2NS(=O)(=O)N1Cc1ccccc1 | <1 | inactive | 374 | > 374 |
| Cc1ccnc2c1NC(=O)c1cccnc1N2C1CC1 [NEVIRAPINE] | 22767 | – | 683 | 0.03 |
| O=C1N(Cc2ccccc2Cl)c2cscc2S(=O)(=O)N1Cc1ccccc1 | >1190 | – | > 119 | 0.1 |
| N#Cc1ccc(CN2c3ccsc3C(=O)N(Cc3ccccc3)S2(=O)=O)cc1 | <1 | inactive | 8.5 | > 8.5 |
| O=C1c2sccc2N(Cc2ccc(Cl)cc2Cl)S(=O)(=O)N1Cc1ccccc1 | 5 | inactive | 247 | 52.1 |
